Activity calls are given as the source filed them. The calls are words filed in the database; no cut-off is given here.
Columns and labels:
[1] = Apparent permeability of the compound from basal to apical side of human Caco2 cells at 50 uM after 2 hrs; format: ADME, cell-based; details: Caco-2
[2] = test system: Liver microsomes; test: Half life in human liver microsomes at 1 uM after 1 hr in absence of NADPH; format: ADME, Microsome
How it was run: (§1)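 Human or mouse liver microsomes; test compound at 1 μM, incubated at 37 °C for 1 h with and without NADPH. Intrinsic clearance given in mL/min/kg and half-life in min.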

[3] = Inhibition of SOD1 G93A mutant-induced protein aggregation in MG132-treated rat PC12 cells assessed as decrease in cell death incubated for 24 hrs prior to MG132 treatment measured after 48 hrs by Calcein-AM staining method; format: cell-based; details: PC-12
[4] = Aqueous solubility of the compound in DMSO after 1 hr by spectrophotometry; format: physicochemical
How it was run: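 Aqueous solubility: DMSO stock diluted into PBS to a final 1% DMSO. The limit was taken as the highest concentration showing no precipitation.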

[5] = test system: Liver microsomes; test: Half life in human liver microsomes at 1 uM after 1 hr in presence of NADPH; format: ADME, Microsome; how it was run: as §1
[6] = Intrinsic clearance in human liver microsomes at 1 uM after 1 hr in absence of NADPH; format: ADME, Microsome; details: read-out: CLH; how it was run: as §1
[7] = test system: Liver; test: Half life in mouse liver microsomes at 1 uM after 1 hr in presence of NADPH; format: ADME, Microsome; how it was run: as §1
[8] = Apparent permeability of the compound from apical to basal side of human Caco2 cells at 50 uM after 2 hrs; format: ADME, cell-based; details: Caco-2
[9] = Half life in plasma; format: ADME, cell-free
[10] = test system: Caco-2; test: Efflux ratio of apparent permeability from basal to apical to apical to basal side of human Caco2 cells at 50 uM after 2 hrs; format: ADME, cell-based; details: caco-2, 2 h
[11] = test system: Cerebral cortex neuron; test: Inhibition of SOD1 G93A mutant-induced protein aggregation in MG132-treated rat primary cortical neurons assessed as decrease in cell death up to 100 uM incubated for 24 hrs prior to MG132 treatment measured after 48 hrs by Calcein-AM staining method; format: cell-based
[12] = test system: Liver; test: Half life in mouse liver microsomes at 1 uM after 1 hr in absence of NADPH; format: ADME, Microsome; how it was run: as §1
[13] = test system: Mus musculus; test: Increase in life span of transgenic mouse expressing human SOD1 G93A mutant at 22 mg/kg; format: functional
[14] = Half life in blood at 500 mg/kg, ip; format: ADME, organism-based; set-up: dose 500 mg/kg, route intraperitoneal
How it was run: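 Compound given i.p. at 500 mg/kg. Concentrations were measured in blood, with brain levels sampled in the same study. The half-life was taken from the blood time course.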

[15] = test system: Cerebral cortex neuron; test: Inhibition of SOD1 G93A mutant-induced protein aggregation in MG132-treated rat primary cortical neurons assessed as decrease in cell death at 3 uM incubated for 24 hrs prior to MG132 treatment measured after 48 hrs by Calcein-AM staining method; format: cell-based
[16] = test system: Liver microsomes; test: Drug metabolism in rat liver microsomes at 10 uM after 1 hr by LC-PDA-MS/MS analysis; format: ADME, Microsome
[17] = Drug uptake in brain at 500 mg/kg, ip; format: ADME, organism-based; set-up: dose 500 mg/kg, route intraperitoneal; details: in vivo, read-out: Drug uptake
How it was run: (§2)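 Single i.p. dose of 500 mg/kg in mice. Blood and brain levels were sampled over time to find the maximum level and Tmax.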

[18] = test system: Mus musculus; test: Increase in life span of transgenic mouse expressing human SOD1 G93A mutant assessed as survival at 30 mg/kg administered QD until death (reference value: 125.7+/-4.3 days); format: functional
How it was run: (§3)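 Transgenic mice expressing human G93A mutant SOD1, cohorts matched for age (±3 days) and "f" generation, drawn from multiple litters. Dosed 10, 20 or 30 mg/kg once daily from 6 weeks of age until end of life; untreated G93A mice served as controls. Survival read out by Kaplan-Meier plot and reported as mean ± value in days, with p values.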

[19] = Toxicity in mouse administered BID; format: organism-based; details: in vivo
How it was run: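 Tolerable dose range found in wild-type mice by escalating the dose given b.i.d.; maximum tolerated dose taken as the read-out.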

[20] = test system: Mus musculus; test: Increase in life span of transgenic mouse expressing human SOD1 G93A mutant assessed as survival at 10 mg/kg administered QD until death (reference value: 125.7+/-4.3 days); format: functional; how it was run: as §3
[21] = test system: Mus musculus; test: Increase in life span of transgenic mouse expressing human SOD1 G93A mutant at 20 mg/kg administered QD until death relative to untreated-control; format: functional; how it was run: as §3
[22] = Drug uptake in blood at 500 mg/kg, ip at 12 hrs; format: ADME, organism-based; set-up: dose 500 mg/kg, route intraperitoneal; details: read-out: Drug uptake; how it was run: as §2
[23] = Tmax in brain at 500 mg/kg, ip; format: ADME, organism-based; set-up: dose 500 mg/kg, route intraperitoneal
How it was run: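 Compound given as a single intraperitoneal dose of 500 mg/kg. Levels were followed over time in both blood and brain. Tmax is the time at which the brain concentration peaked.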

[24] = test system: Cerebral cortex neuron; test: Inhibition of SOD1 G93A mutant-induced protein aggregation in MG132-treated rat primary cortical neurons assessed as decrease in cell death at 10 uM incubated for 24 hrs prior to MG132 treatment measured after 48 hrs by Calcein-AM staining method; format: cell-based

With `O=C1CC(=O)CC([C@@H]2C[C@H]2c2cc(C(F)(F)F)cc(C(F)(F)F)c2)C1` the Papp B→A at 2 h, 50 µM [1] was 1.1 ×10⁻⁶ cm/s, the t1/2 [2] was over 3 h and the EC50 [3] was 0.8 µM. For the same compound, the solubility [4] was “>= 100 uM”, the t1/2 [5] was 0.817 h and the CLint scaled at 1 µM [6] was 12 mL/min/kg. The t1/2 [7] was 0.467 h, the Papp A→B at 2 h, 50 µM [8] was 21.7 ×10⁻⁶ cm/s and the t1/2 [9] was 1.18 h. For the same compound, the Ratio [10] was 0.1, the inhibition [11] was “Active” and the t1/2 [12] was 0.617 h.

Compound `Nc1nc2ccc(OC(F)(F)F)cc2s1` [RILUZOLE] has a survival at 22 mg/kg [13] of 10%.

In the case of `CC(Oc1cc(C(F)(F)F)cc(C(F)(F)F)c1)C1CC(=O)CC(=O)C1` (racemic), the EC50 [3] is reported as 0.7 µM and the inhibition [11] is reported as “Active”.

`C[C@H](Oc1cc(C(F)(F)F)cc(C(F)(F)F)c1)C1CC(=O)CC(=O)C1` gave a half-life [14] of 12 h, a Papp B→A at 2 h, 50 µM [1] of 1.5 ×10⁻⁶ cm/s and a t1/2 [2] of over 3 h. For the same compound, the EC50 [3] was 0.3 µM, the solubility [4] was “>= 100 uM” and the inhibition [15] was over 90%. The CLint scaled at 1 µM [6] was 10 mL/min/kg, the t1/2 [7] was 0.867 h and the Drug metabolism [16] was “Active”. It also gave a Papp A→B at 2 h, 50 µM [8] of 24.1 ×10⁻⁶ cm/s, a concentration [17] of 8.3 µM and a t1/2 [9] of over 1 h. For the same compound, the Survival [18] was 127.9 days, the Ratio [10] was 0.1 and the inhibition [11] was “Active”. For the same compound, the MTD [19] was 1280 mg/kg, the Survival [20] was 139.2 days and the survival at 20 mg/kg [21] was 13%. It also gave a t1/2 [12] of 0.867 h, a concentration at 12 h [22] of 245 µM and a Tmax [23] of 12 h.

In the case of `C[C@@H](Oc1cc(C(F)(F)F)cc(C(F)(F)F)c1)C1CC(=O)CC(=O)C1`, the EC50 [3] is reported as 1.3 µM and the inhibition [11] is reported as “Active”.

In the case of `O=c1cc(COc2cc(Cl)cc(Cl)c2)[nH][nH]1`, the inhibition [24] is reported as “Active”.

For `O=C1CC(=O)CC(C2CC2c2cc(C(F)(F)F)cc(C(F)(F)F)c2)C1` (racemic), the EC50 [3] was 1 µM and the inhibition [11] was “Active”.

In the case of `O=C1CC(=O)CC(c2cc(C(F)(F)F)cc(C(F)(F)F)c2)C1`, the EC50 [3] is reported as 0.7 µM and the inhibition [11] is reported as “inactive”.

With `O=C1CC(=O)CC([C@H]2C[C@@H]2c2cc(C(F)(F)F)cc(C(F)(F)F)c2)C1` the EC50 [3] was 1.39 µM and the inhibition [11] was “Active”.

Reference: ChEMBL document CHEMBL2086384, “Chiral cyclohexane 1,3-diones as inhibitors of mutant SOD1-dependent protein aggregation for the treatment of ALS” (ACS Med Chem Lett, 2012)
